Each block holds one molecule with its values, some of them ahead of it.
How the values were obtained:
[1] = target: TTR in human blood plasma (Homo sapiens, UniProt P02766); experiment: covalent modification of TTR in human blood plasma ex vivo; type: binding; conditions: compound 10.8 μM, 37 °C, maximum 50% (2/4 subunits)
Outline: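 Test compound at 10.8 μM final, from DMSO stock, incubated with human plasma (TTR 3.6–5.4 μM) for 24 h at 37 °C with rocking. Plasma pre-cleared on plain sepharose for 1 h at 4 °C. TTR immunocaptured on anti-TTR sepharose for 20 min at 4 °C, then washed with Tris-saline ± 0.05% saponin. Eluted with 100 mM triethylamine, pH 11.5. C18 RP-HPLC, 45-min 0.1% TFA water→acetonitrile gradient; at most 2/4 subunits modifiable.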

[2] = target: recombinant WT-TTR (Homo sapiens, UniProt P02766); experiment: conjugation of recombinant WT-TTR by RP-HPLC; type: binding; conditions: for conjugation half-life (t50) with WT-TTR: recombinant WT-TTR, C18-RP-HPLC
[3] = target: T1, K15A-TTR (Homo sapiens, UniProt P02766, K35A); experiment: reaction with K15A-TTR homotetramer by RP-HPLC; type: binding; conditions: compound 7.2 μM, 18 h, 25 °C
[4] = target: T1, K15A-TTR; experiment: non-covalent binding to K15A-TTR; conditions: out of a maximum of 2 eq.; immunocapture, high-pH dissociation, HPLC
[5] = target: T1, K15A-TTR; experiment: K15A-TTR fibril formation at pH 4.4 with non-covalent stabilizers; type: biochemical; conditions: compound 7.2 μM, 72 h
[6] = system: IMR-32 human neuroblastoma cells; conditions: cited from earlier work

% Modification of TTR subunits in Human Blood Plasma [1]: 36% (±0.4%)
conjugation half-life (t50) with WT-TTR [2]: 143 min
Compound: O=C(Sc1ccccc1)c1cccc(/C=C/c2cc(Br)c(O)c(Br)c2)c1 [Compound 1]

% Modification of TTR subunits in Human Blood Plasma [1]: 48% (±1.3%)
conjugation half-life (t50) with WT-TTR [2]: 5 to 15 min
Compound: Cc1cc(/C=C/c2cccc(C(=O)Sc3ccccc3)c2)cc(C)c1O [Compound 2]

% Modification of TTR subunits in Human Blood Plasma [1]: 49% (±0.7%)
conjugation half-life (t50) with WT-TTR [2]: 5 to 15 min
Compound: Cc1cc(/C=C/c2cccc(C(=O)Oc3ccccc3[N+](=O)[O-])c2)cc(C)c1O [Compound 3]

reaction with K15A-TTR [3]: no reaction could be detected
equivalents non-covalently bound to K15A-TTR homotetramer [4]: 1.4 eq.
Compound: Cc1cc(/C=C/c2cccc(C(=O)Oc3ccc(F)cc3)c2)cc(C)c1O [Compound 4]

reaction with K15A-TTR [3]: more non-chemoselective conjugation
Compound: Cc1cc(/C=C/c2ccc(C(=O)Oc3ccccc3[N+](=O)[O-])cc2)cc(C)c1O [Compound 6]

conjugation yield with WT-TTR ([2]; WT-TTR […], compound 7.2 μM, 18 h, 25 °C): lower modification yield
Compound: Cc1cc(/C=C/c2ccc(C(=O)Oc3ccc(F)cc3)cc2)cc(C)c1O [Compound 7]

Compound: Cc1cc(/C=C/c2cccc(C(=O)O)c2)cc(C)c1O [Compound 8]
stabilization of K15A-TTR against fibril formation [5]: additional stabilization of K15A-TTR was observed

Compound: Cc1cc(/C=C/c2ccccc2)cc(C)c1O [Compound 9]
stabilization of K15A-TTR against fibril formation [5]: additional stabilization of K15A-TTR was observed

Compound: Oc1ccc(/C=C/c2cc(O)cc(O)c2)cc1 [resveratrol]
prevention of amyloid-formation-associated cytotoxicity [6]: known to prevent amyloid-formation-associated cytotoxicity

— article PMC3107129 (Nature chemical biology, 2010)
